Measured values as given in ChEMBL document CHEMBL5584302, “Exploration of Hydrazide-Based HDAC8 PROTACs for the Treatment of Hematological Malignancies and Solid Tumors” (J Med Chem, 2024).
Calls of active or inactive are those of the source. No cut-off for these calls is given here.

Columns and labels:
HCT-116 [1] = assay: Induction of apoptosis in human HCT-116 cells assessed as increase in caspase 3/7 activity incubated for 48 hrs; assay type: functional, cell-based; conditions: dose 12.5-5 µM
Jurkat [2] = assay: Upregulation of Ac-SMC3 level in human Jurkat cells at 1 uM measured after 6 hrs by Western blot analysis; assay type: functional, cell-based
Procedure, shortened: (§1)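 Jurkat cells exposed to the indicated compound concentrations for 6 h. Ac-SMC3 and Ac-HH3 were detected by Western blot with GAPDH as loading control. Bands were quantified by densitometry and normalized to the DMSO-treated group. Data are mean ± SEM of two independent experiments, compared with DMSO by one-way ANOVA.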

HCT-116 [3] = assay: Upregulation of Ac-HH3 level in human HCT-116 cells incubated for 6 hrs by Western blot analysis; assay type: functional, cell-based; conditions: dose 0.004-3.3 µM
Procedure, shortened: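 HCT116 cells were incubated with graded concentrations for 6 h. Ac-HH3 was detected by Western blot with GAPDH as the loading control, then quantified by densitometry and normalized to DMSO-treated cells. Data are mean ± SEM of two independent experiments, compared against DMSO by one-way ANOVA.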

Jurkat [4] = assay: Effect on IKZF1 level in human Jurkat cells at upto 10 uM by Western blot analysis; assay type: functional, cell-based
Procedure, shortened: (§2)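 Jurkat cells were treated with graded concentrations for 6 h, alongside 10 μM pomalidomide. IKZF1, IKZF3 and GSPT1 were detected by Western blot, with GAPDH as the loading control.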

HCT-116 [5] = assay: Induction of apoptosis in human HCT-116 cells assessed as increase in caspase 3/7 activity at 5 uM incubated for 48 hrs; assay type: functional, cell-based
HCT-116 [6] = assay: Induction of apoptosis in human HCT-116 cells assessed as necrotic cells at 1.1 uM measured after 48 hrs by AnnexinV/FITC and PI staining based flow cytometry analysis (reference value: […]); assay type: functional
Jurkat [7] = assay: Induction of ferroptosis in human Jurkat cells assessed as increase in lipid peroxidation incubated for 48 hrs by BODIPY 581/591 C11 staining based flow cytometry analysis; assay type: functional, cell-based
Jurkat [8] = assay: Upregulation of Ac-SMC3 level in human Jurkat cells measured after 6 hrs by Western blot analysis; assay type: functional, cell-based; conditions: dose 0.0001-1 µM; procedure, shortened: as §1
Jurkat [9] = assay: Induction of ferroptosis in human Jurkat cells assessed as increase in lipid peroxidation incubated for 24 hrs by BODIPY 581/591 C11 staining based flow cytometry analysis; assay type: functional, cell-based; conditions: dose 0.37-10 µM
HCT-116 [10] = assay: cells; conditions: Homo sapiens
THP-1 [11] = assay: Induction of ferroptosis in human THP-1 cells assessed as increase in lipid peroxidation at 0.37 to 10 uM incubated for 24 hrs by BODIPY 581/591 C11 staining based flow cytometry analysis; assay type: functional, cell-based; conditions: dose 0.37-10 µM
Jurkat [12] = assay: Effect on IKZF3 level in human Jurkat cells at upto 10 uM by Western blot analysis; assay type: functional, cell-based; procedure, shortened: as §2
Jurkat [13] = assay: Induction of cell death in human Jurkat cells at 5 uM measured after 48 hrs in presence of chloroquine by flow cytometry analysis; assay type: functional, cell-based
THP-1 [14] = assay: cells; conditions: Homo sapiens
HCT-116 [15] = assay: Induction of cell cycle arrest in human HCT-116 cells assessed as accumulation of cells at G2/M phase measured after 48 hrs by PI staining based flow cytometry analysis; assay type: functional; conditions: dose 0.13-3.3 µM
HCT-116 [16] = assay: Upregulation of Ac-HH3 level in human HCT-116 cells at 0.04 to 3.3 uM measured after 24 hrs by Western blot analysis; assay type: functional, cell-based; conditions: dose 0.04-3.3 µM
Jurkat [17] = assay: Upregulation of AcHH3 level on human Jurkat cells at 0.04 to 10 uM measured after 48 hrs by Western blot analysis; assay type: functional, cell-based; conditions: dose 0.04-10 µM
Jurkat [18] = assay: Upregulation of Ac-SMC3 level in human Jurkat cells incubated for 6 hrs by Western blot analysis; assay type: functional, cell-based; conditions: dose <= 1.0 µM; procedure, shortened: as §1
Jurkat [19] = assay: Effect on GSPT1 level in human Jurkat cells at upto 10 uM by Western blot analysis; assay type: functional, cell-based; procedure, shortened: as §2
Jurkat [20] = assay: Induction of apoptosis in human Jurkat cells at 1.1 to 10 uM measured after 24 to 48 hrs by AnnexinV/FITC and PI staining based flow cytometry analysis; assay type: functional, cell-based; conditions: dose 1.1-10 µM, time 24-48 hrs
THP-1 [21] = assay: Upregulation of Ac-HH3 level in human THP-1 cells at 0.04 to 3.3 uM measured after 24 hrs by Western blot analysis; assay type: functional, cell-based; conditions: dose 0.04-3.3 µM
Procedure, shortened: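 THP-1 cells were exposed to the compound at the indicated concentrations for 24 h, then immunoblotted for Ac-HH3, Ac-SMC3, Ac-tubulin and HDAC8 with GAPDH as loading control. Band intensities were quantified and normalized to the DMSO-treated group. Data are mean ± SEM of two independent experiments, analysed by one-way ANOVA against DMSO.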

Jurkat [22] = assay: cells; conditions: Homo sapiens
Jurkat [23] = assay: Upregulation of Ac-tubulin level in human Jurkat cells at upto 1 uM measured after 6 hrs by Western blot analysis; assay type: functional, cell-based
Procedure, shortened: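 Jurkat cells were treated for 6 h at the indicated concentrations. Acetylated tubulin was probed by Western blot, with GAPDH as loading control.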

Jurkat [24] = assay: Induction of cell death in human Jurkat cells at 5 uM measured after 48 hrs in presence of Z-VAD-FMK by flow cytometry analysis; assay type: functional, cell-based
Jurkat [25] = assay: Induction of cell death in human Jurkat cells at 5 uM measured after 48 hrs in presence of ferrostatin-1 by flow cytometry analysis; assay type: functional, cell-based
Jurkat [26] = assay: Induction of cell death in human Jurkat cells at 5 uM measured after 48 hrs in presence of necrostatin-1 by flow cytometry analysis; assay type: functional, cell-based
Jurkat [27] = assay: Induction of apoptosis in human Jurkat cells assessed as increase in caspase 3/7 activity incubated for 48 hrs; assay type: functional, cell-based; conditions: dose upper 5.0 µM
HCT-116 [28] = assay: Induction of ferroptosis in human HCT-116 cells assessed as increase in lipid peroxidation at low concentration incubated for 24 hrs by BODIPY 581/591 C11 staining based flow cytometry analysis; assay type: functional, cell-based; conditions: dose 0.37-10 µM
Jurkat [29] = assay: Upregulation of AcHH4 level on human Jurkat cells at 0.04 to 10 uM measured after 48 hrs by Western blot analysis; assay type: functional, cell-based; conditions: dose 0.04-10 µM
Jurkat [30] = assay: cells; conditions: Homo sapiens; remark: listed apart in the source
Jurkat [31] = assay: cells; conditions: Homo sapiens; remark: listed apart in the source
Jurkat [32] = assay: Upregulation of Ac-HH3 level in human Jurkat cells at 1 uM measured after 6 hrs by Western blot analysis; assay type: functional, cell-based; procedure, shortened: as §1
Jurkat [33] = assay: Induction of cell cycle arrest in human Jurkat cells assessed as accumulation of cells at G0/G1 phase measured after 48 hrs by PI staining based flow cytometry analysis; assay type: functional; conditions: dose 0.13-3.3 µM
A549 = assay: cells; conditions: Homo sapiens
Jurkat [34] = assay: cells; conditions: Homo sapiens; remark: listed apart in the source
Jurkat [35] = assay: Induction of apoptosis in human Jurkat cells assessed as increase in caspase 3/7 activity at 5 uM incubated for 48 hrs; assay type: functional, cell-based
Jurkat [36] = assay: Upregulation of Ac-HH3 level in human Jurkat cells incubated for 6 hrs by Western blot analysis; assay type: functional, cell-based; procedure, shortened: as §1
HCT-116 [37] = assay: Induction of apoptosis in human HCT-116 cells measured after 48 hrs by AnnexinV/FITC and PI staining based flow cytometry analysis; assay type: functional, cell-based; conditions: dose 1.1-10 µM
Jurkat [38] = assay: Upregulation of Ac-HH3 level in human Jurkat cells measured after 24 hrs by Western blot analysis; assay type: functional, cell-based; conditions: dose <= 10000.0 nM
Procedure, shortened: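 Jurkat cells were incubated 24 h with the indicated concentrations. Ac-HH3 was detected by Western blot against a GAPDH loading control, quantified by densitometry and normalized to DMSO-treated cells. Data are mean ± SEM of two independent experiments; one-way ANOVA vs DMSO.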

HCT-116 [39] = assay: Upregulation of Ac-SMC3 level in human HCT-116 cells incubated for 6 hrs by Western blot analysis; assay type: functional, cell-based; conditions: dose 0.004-3.3 µM
Procedure, shortened: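 HCT116 cells were treated 6 h with the indicated concentrations. Ac-SMC3 was measured by Western blot with GAPDH as loading control, quantified by densitometry and normalized to the DMSO group. Data are mean ± SEM from two independent experiments; one-way ANOVA vs DMSO.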

IC50 (HCT-116 [10]): 3800 nM | IC50 (THP-1 [14]): > 33300 nM | IC50 (Jurkat [22]): 2800 nM | IC50 (Jurkat [30]): 2000 nM | IC50 (Jurkat [31]): 1500 nM | IC50 (A549): 17500 nM | IC50 (Jurkat [34]): 2500 nM
SMILES: CCCCCCNNC(=O)c1ccc(CNC(=O)CN2CCC(c3ccc(NC4CCC(=O)NC4=O)cc3)CC2)cc1 (stereo not given)
Activity (HCT-116 [1]): Dose-Dependent Effect | Activity (Jurkat [2]): Active | Activity (HCT-116 [3]): Dose-Dependent Effect | Activity (Jurkat [4]): inactive | Activity (HCT-116 [5]): Active | Activity (HCT-116 [6]): 4.28% | Activity (Jurkat [7]): inactive | Activity (Jurkat [8]): Dose-Dependent Effect | Activity (Jurkat [9]): Dose-Dependent Effect | Activity (THP-1 [11]): inactive | Activity (Jurkat [12]): inactive | Activity (Jurkat [13]): Active | Activity (HCT-116 [15]): Dose-Dependent Effect | Activity (HCT-116 [16]): Active | Activity (Jurkat [17]): Active | Activity (Jurkat [18]): Dose-Dependent Effect | Activity (Jurkat [19]): inactive | Activity (Jurkat [20]): inactive | Activity (THP-1 [21]): Active | Activity (Jurkat [23]): inactive | Activity (Jurkat [24]): Active | Activity (Jurkat [25]): Active | Activity (Jurkat [26]): Active | Activity (Jurkat [27]): Dose-Dependent Effect | Activity (HCT-116 [28]): Active | Activity (Jurkat [29]): Active | Activity (Jurkat [32]): Active | Activity (Jurkat [33]): Dose-Dependent Effect | Activity (Jurkat [35]): Active | Activity (Jurkat [36]): Dose-Dependent Effect | Activity (HCT-116 [37]): Dose-Dependent Effect | Activity (Jurkat [38]): Dose-Dependent Effect | Activity (HCT-116 [39]): Dose-Dependent Effect
